Data set [1] deals with Mus musculus. Briefly: Increase in ratio of 3,4-dihydroxyphenylacetic acid and 4-hydroxy-3-methoxyphenylacetic acid to dopamine level in Kunming mouse frontal cortex at 40 mg/kg, po treated for 7 days by HPLC-ECD analysis. The class given is functional, organism-based. The essentials: (§1)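 Male Kunming mice (18–20 g) given vehicle or 40 mg/kg for 7 days, then killed by cervical dislocation. Frontal cortex, hippocampus, striatum, hypothalamus and thalamus dissected on ice, homogenized in ice-cold 0.2 M perchloric acid with 0.1 mM EDTA, centrifuged 15,000 rpm, 20 min, 4 °C. Supernatant analysed by HPLC-ECD at +0.50 V; phosphate/octanesulfonate mobile phase pH 3.0 with 12% methanol. Levels in ng/g, mean ± SEM.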

The nature of data set [2]: Drug metabolism in Sprague-Dawley rat urine assessed as (2S,3S,4S,5R,6S)-6-(5-acryloyl-2'-hydroxy-5'-(1-hydroxyallyl)biphenyl-2-yloxy)-3,4,5-trihydroxytetrahydro-2H-pyran-2-carboxylic acid formation at 100 mg/kg, po by UPLC-IT-TOF-MS analysis. The format is ADME, organism-based. The note with it: in vivo. Put shortly:
(§2)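 Male/unspecified SD rats (n = 6) housed individually in metabolic cages, dosed orally at 100.0 mg/kg; controls given 0.5% CMC-Na orally. Plasma, urine and faeces collected. LC-IT-TOF-MS on C18 column at 30 °C, formic acid (0.05%) water/acetonitrile gradient 5–100% B over 18 min, 0.2 mL/min; positive and negative ion modes with automatic MS/MS.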

Data set [3] in a line: Drug metabolism in Sprague-Dawley rat feces assessed as (2S,3S,4S,5R,6S)-6-(5-acryloyl-2'-hydroxy-5'-(1-hydroxyallyl)biphenyl-2-yloxy)-3,4,5-trihydroxytetrahydro-2H-pyran-2-carboxylic acid formation at 100 mg/kg, po by UPLC-IT-TOF-MS analysis. The class given is ADME, organism-based. Conditions: in vivo. Put shortly:
(§3)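 Rats (n = 6) housed in metabolic cages received 100.0 mg/kg orally; controls received 0.5% CMC-Na. Plasma, urine and faeces were collected and analyzed by LC-IT-TOF-MS on a C18 column at 30 °C. Gradient 5–100% acetonitrile with 0.05% formic acid over 18 min at 0.2 mL/min; positive and negative ion MS/MS.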

The test system of data set [4] is Mus musculus. As to the kind of experiment: Toxicity in Kunming mouse assessed as effect in spontaneous locomotor activity by measuring total number of line crosses at 10 to 40 mg/kg, po by open field test. The note with it: in vivo. The class given is organism-based. The essentials:
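Male Kunming mice, 18–20 g, group-housed at 22 ± 2 °C on 12 h light/dark, given oral doses of 10, 20 or 40 mg/kg before behavioural testing. Each animal placed in the centre of a black open-field box (24 × 24 × 40 cm) for 30 s adaptation, then explored freely for 6 min. Line crossings and distance recorded. Mean ± SEM, n = 10.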

The nature of data set [5]: Drug metabolism in Sprague-Dawley rat urine assessed as 5'-(1-hydroxyallyl)-5-propyl-2'-((2S,3R,4S,5S,6R)-3,4,5-trihydroxy-6-(hydroxymethyl)tetrahydro-2H-pyran-2-yloxy)biphenyl-2-yl hydrogen sulfate formation at 100 mg/kg, po by UPLC-IT-TOF-MS analysis. The note with it: in vivo. The format is ADME, organism-based. Put shortly: as §2
The nature of data set [6]: Drug metabolism in Sprague-Dawley rat urine assessed as (2S,3S,4S,5R,6S)-6-(5'-allyl-5-(1-hydroxyallyl)-2'-((2S,3R,4S,5S,6R)-3,4,5-trihydroxy-6-(hydroxymethyl)tetrahydro-2H-pyran-2-yloxy)biphenyl-2-yloxy)-3,4,5-trihydroxytetrahydro-2H-pyran-2-carboxylic acid formation at 100 mg/kg, po by UPLC-IT-TOF-MS analysis. The class given is ADME, organism-based. The note with it: in vivo. Put shortly:
as §2

Data set [7] is described as follows: Drug metabolism in Sprague-Dawley rat plasma assessed as (2S,3S,4S,5R,6S)-6-(5,5'-diallyl-2'-methoxybiphenyl-2-yloxy)-3,4,5-trihydroxytetrahydro-2H-pyran-2-carboxylic acid formation at 100 mg/kg, po by UPLC-IT-TOF-MS analysis. The format is ADME, organism-based. Conditions: in vivo. The essentials: as §3
Data set [8] in a line: Drug metabolism in Sprague-Dawley rat urine assessed as (2S,3R,4S,5S,6R)-2-(5,5'-diallyl-2'-methoxybiphenyl-2-yloxy)-6-(hydroxymethyl)tetrahydro-2H-pyran-3,4,5-triol formation at 100 mg/kg, po by UPLC-IT-TOF-MS analysis. The class given is ADME, organism-based. Conditions: in vivo. The essentials:
as §2

The nature of data set [9]: Drug metabolism in Sprague-Dawley rat plasma assessed as 2S,3S,4S,5R,6S)-6-(5,5'-diallyl-2'-((2S,3R,4S,5S,6R)-3,4,5-trihydroxy-6-(hydroxymethyl)tetrahydro-2H-pyran-2-yloxy)biphenyl-2-yloxy)-3,4,5-trihydroxytetrahydro-2H-pyran-2-carboxylic acid formation at 100 mg/kg, po by UPLC-IT-TOF-MS analysis. The class given is ADME, organism-based. The note with it: in vivo. The essentials: as §3

Data set [10] is described as follows: Drug metabolism in Sprague-Dawley rat feces assessed as 1-(5'-allyl-2'-hydroxy-6-((2S,3R,4S,5S,6R)-3,4,5-trihydroxy-6-(hydroxymethyl)tetrahydro-2H-pyran-2-yloxy)biphenyl-3-yl)prop-2-en-1-one formation at 100 mg/kg, po by UPLC-IT-TOF-MS analysis. The class given is ADME, organism-based. Conditions: in vivo. Put shortly: as §3
For data set [11], the system named is Mus musculus. Briefly: Increase in norepinephrine level in Kunming mouse hypothalamus at 40 mg/kg, po treated for 7 days by HPLC-ECD analysis. The class given is functional, organism-based. Put shortly:
as §1

Data set [12] relates to Mus musculus. As to the kind of experiment: Decrease in dopamine level in Kunming mouse hypothalamus at 40 mg/kg, po treated for 7 days by HPLC-ECD analysis. The class given is functional, organism-based. The essentials: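 Male Kunming mice received vehicle or 40 mg/kg for 7 days, then were killed by cervical dislocation and the brain regions dissected on ice. Tissue was homogenized in ice-cold 0.2 M perchloric acid with 0.1 mM EDTA and centrifuged at 15,000 rpm, 20 min, 4 °C. Supernatant was analyzed by HPLC-ECD (+0.50 V; phosphate/octanesulfonate mobile phase, pH 3.0). Results in ng/g, mean ± SEM.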

The test system of the next data set is Rattus norvegicus. Briefly: Toxicity in Sprague-Dawley rat assessed as change in behaviour at 2000 mg/kg, po measured continuously for first 4 hrs followed by measured every hour for next 24 hrs and at 6 hrs intervals for following 48 hrs post dose. The format is organism-based. Conditions: in vivo. The essentials:
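Followed OECD 425 in adult SD rats (180–220 g), three groups of six. Vehicle control received 0.5% CMC-Na orally; separate male and female groups received 2000 mg/kg orally. Endpoints observed: behaviour, breathing, cutaneous effects, sensory nervous system responses, gastrointestinal effects and deaths.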

For data set [13], the target named is Melatonin receptor type 1A (Homo sapiens, UniProt P48039). Briefly: Agonist activity at human MT1 receptor expressed in HEK293 cells after 24 hrs by Fluo-8 dye-based calcium assay. The format is functional, cell-based. The essentials:
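Fluo-8 calcium flux in HEK293 cells stably expressing human MT1 or MT2, grown in DMEM + 10% FBS at 37 °C, seeded 4×10^4/well and incubated 24 h. Compounds in DMSO/HBSS at several concentrations; fluorescence read at room temperature (ex 485, em 525 nm). Triplicate wells, three independent experiments; EC50 by nonlinear regression.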

Data set [14] can be described thus: Drug metabolism in Sprague-Dawley rat urine assessed as 5,5'-diallyl-2'-hydroxybiphenyl-2-yl hydrogen sulfate formation at 100 mg/kg, po by UPLC-IT-TOF-MS analysis. The class given is ADME, organism-based. Conditions: in vivo. Put shortly: as §2
Data set [15] can be described thus: Drug metabolism in Sprague-Dawley rat urine assessed as 5-allyl-5'-(1-hydroxyallyl)-2'-((2S,3R,4S,5S,6R)-3,4,5-trihydroxy-6-(hydroxymethyl)tetrahydro-2H-pyran-2-yloxy)biphenyl-2-yl hydrogen sulfate formation at 100 mg/kg, po by UPLC-IT-TOF-MS analysis. The format is ADME, organism-based. The note with it: in vivo. The essentials: as §2

The text below walks through data of ChEMBL document CHEMBL4270555, “Synthesis and biological evaluation of magnolol derivatives as melatonergic receptor agonists with potential use in depression” (Eur J Med Chem, 2018).

Molecules are shown by their SMILES. Active and inactive are the calls of the source. The rule behind the calls is not given here.

Chain of Melatonin receptor type 1A (P48039 whole entry): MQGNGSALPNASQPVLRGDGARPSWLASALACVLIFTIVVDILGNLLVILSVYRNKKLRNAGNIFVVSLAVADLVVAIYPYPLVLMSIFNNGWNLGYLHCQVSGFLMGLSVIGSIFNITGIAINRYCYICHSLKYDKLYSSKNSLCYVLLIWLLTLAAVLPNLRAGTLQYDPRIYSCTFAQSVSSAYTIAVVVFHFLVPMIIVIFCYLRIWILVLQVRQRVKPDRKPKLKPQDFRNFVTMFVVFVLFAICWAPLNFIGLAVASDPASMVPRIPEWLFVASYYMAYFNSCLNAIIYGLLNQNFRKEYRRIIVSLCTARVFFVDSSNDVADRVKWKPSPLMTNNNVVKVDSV

For the molecule `C=CCc1ccc(O)c(-c2cc(CC=C)ccc2O[C@@H]2O[C@H](CO)[C@@H](O)[C@H](O)[C@H]2O)c1`, the outcome in the data set on Mus musculus [1], in the data set with Mus musculus [11] and in the data set on Mus musculus [12] was Active. Besides, the Drug metabolism result is “Metabolite_Detected” in [2]; “Metabolite_Notdetected” in data set [3]; “Metabolite_Notdetected” in [5]; “Metabolite_Detected” in [6]; “Metabolite_Notdetected” in data set [7]; “Metabolite_Detected” in data set [8]. Further, the Drug metabolism result in data set [9], in data set [10], in data set [14] and in [15] was “Metabolite_Notdetected” each time. Besides, the Activity entry in the data set on Mus musculus [4] and in the data set on Rattus norvegicus was “Non-Toxic” in each case. In [13], the EC50 was found to be 397 µM.

As a reminder, the EC50 is the concentration needed to bring the measured effect to its halfway point.
